Test results as given in ChEMBL document CHEMBL4038350 (J Med Chem, 2017).
Non-standard residues stand in square brackets, D forms with d. Residues, ends and D or L forms follow the SMILES beside them.

Key:
Type in all cases: functional, cell-based
[1] = molecular target: T1, Melanocortin receptor 3 (Mus musculus, UniProt P33033); test: Antagonist activity at mouse melanocortin receptor 3 expressed in HEK293 cells assessed as inhibition of NDP-MSH-induced cAMP accumulation after 2 hrs by AlphaScreen assay; conditions: read-out: pA2 (converted)
[2] = molecular target: Melanocyte-stimulating hormone receptor (Mus musculus, UniProt Q01727); test: Agonist activity at mouse melanocortin receptor 1 expressed in HEK293 cells assessed as increase in cAMP accumulation after 2 hrs by AlphaScreen assay
Summary of the method: (§1)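 Donor beads and biotin-cAMP in lysis buffer followed for 2 h. The AlphaScreen signal was read. EC50 came from nonlinear least-squares fits, duplicates, at least three independent experiments.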

[3] = molecular target: T1, Melanocortin receptor 3; test: Agonist activity at mouse melanocortin receptor 3 expressed in HEK293 cells assessed as increase in cAMP accumulation after 2 hrs by AlphaScreen assay
[4] = molecular target: T2, Melanocortin receptor 4 (Mus musculus, UniProt P56450); test: Agonist activity at mouse melanocortin receptor 4 expressed in HEK293 cells assessed as increase in cAMP accumulation after 2 hrs by AlphaScreen assay
[5] = molecular target: Melanocortin receptor 5 (Mus musculus, UniProt P41149); test: Agonist activity at mouse melanocortin receptor 5 expressed in HEK293 cells assessed as increase in cAMP accumulation after 2 hrs by AlphaScreen assay; summary of the method: as §1
[6] = molecular target: T2, Melanocortin receptor 4; test: Antagonist activity at mouse melanocortin receptor 4 expressed in HEK293 cells assessed as inhibition of NDP-MSH-induced cAMP accumulation after 2 hrs by AlphaScreen assay; conditions: read-out: pA2 (converted)
[7] = molecular target: Melanocyte-stimulating hormone receptor (Mus musculus) (UniProt Q01727); test: Agonist activity at mouse melanocortin receptor 1 expressed in HEK293 cells assessed as increase in cAMP accumulation at 100 uM after 2 hrs by AlphaScreen assay relative to control
Summary of the method: (§2)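 Cyclic peptides were dissolved in DMSO. Receptor-expressing HEK293 cells in IBMX-containing stimulation buffer (pH 7.4) were stimulated for 2 h at room temperature. cAMP was then detected by competitive AlphaScreen after a 2 h lysis/bead step. […] Values come from at least three independent experiments.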

[8] = molecular target: Melanocortin receptor 5 (Mus musculus) (UniProt P41149); test: Inverse agonist activity at mouse melanocortin receptor 5 expressed in HEK293 cells assessed as decrease in cAMP accumulation at 100 uM after 2 hrs by AlphaScreen assay relative to control; design: scale not given: the % may be the effect or the level left
Summary of the method: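 Each replicate was normalized to its own signal at 10−10 M (basal). Where no plateau appeared, inverse agonism was reported as percent decrease from basal at 100 μM. Values are from three independent experiments.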

[9] = molecular target: Melanocortin receptor 3 (Mus musculus) (UniProt P33033); test: Agonist activity at mouse melanocortin receptor 3 expressed in HEK293 cells assessed as increase in cAMP accumulation at 100 uM after 2 hrs by AlphaScreen assay relative to control; summary of the method: as §2
[10] = molecular target: Melanocortin receptor 4 (Mus musculus) (UniProt P56450); test: Agonist activity at mouse melanocortin receptor 4 expressed in HEK293 cells assessed as increase in cAMP accumulation at 100 uM after 2 hrs by AlphaScreen assay; summary of the method: as §2
[11] = molecular target: Melanocortin receptor 5 (Mus musculus) (UniProt P41149); test: Inverse agonist activity at mouse melanocortin receptor 5 expressed in HEK293 cells assessed as decrease in cAMP accumulation at 700 nM after 2 hrs by AlphaScreen assay relative to control; design: scale not given: the % may be the effect or the level left
Summary of the method: (§3)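 In mouse MC5R-HEK293 cells, cAMP was measured by AlphaScreen after 2 h peptide exposure (10−4 to 10−13 M) at room temperature. Each replicate was normalized to its signal at 10−10 M. For sigmoidal curves, percent inverse agonism was the change from basal to the high-concentration plateau. Apparent potency was taken as the curve inflection point. Three independent experiments were run.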

[12] = molecular target: Melanocortin receptor 5 (Mus musculus) (UniProt P41149); test: Agonist activity at mouse melanocortin receptor 5 expressed in HEK293 cells assessed as increase in cAMP accumulation at 100 uM after 2 hrs by AlphaScreen assay relative to control; summary of the method: as §2
[13] = molecular target: Melanocortin receptor 5 (Mus musculus) (UniProt P41149); test: Inverse agonist activity at mouse melanocortin receptor 5 expressed in HEK293 cells assessed as decrease in cAMP accumulation at 150 nM after 2 hrs by AlphaScreen assay relative to control; design: scale not given: the % may be the effect or the level left; summary of the method: as §3
[14] = molecular target: Melanocortin receptor 5 (Mus musculus) (UniProt P41149); test: Inverse agonist activity at mouse melanocortin receptor 5 expressed in HEK293 cells assessed as decrease in cAMP accumulation at 510 nM after 2 hrs by AlphaScreen assay relative to control; design: scale not given: the % may be the effect or the level left; summary of the method: as §3

Chain of Melanocyte-stimulating hormone receptor (Mus musculus) (Q01727 whole entry, looked up): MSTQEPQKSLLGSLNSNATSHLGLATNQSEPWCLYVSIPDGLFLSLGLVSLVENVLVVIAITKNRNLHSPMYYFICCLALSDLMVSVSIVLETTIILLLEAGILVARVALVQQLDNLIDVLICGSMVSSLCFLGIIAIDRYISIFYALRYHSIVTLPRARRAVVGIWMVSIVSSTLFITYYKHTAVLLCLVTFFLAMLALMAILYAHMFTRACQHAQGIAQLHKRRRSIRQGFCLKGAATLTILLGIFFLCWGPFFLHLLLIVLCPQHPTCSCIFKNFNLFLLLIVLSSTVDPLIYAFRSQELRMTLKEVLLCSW
Chain of Melanocyte-stimulating hormone receptor (Q01727 whole entry): as the sequence (Q01727 whole entry, looked up) above
Chain of Melanocortin receptor 5 (Mus musculus) (P41149 whole entry): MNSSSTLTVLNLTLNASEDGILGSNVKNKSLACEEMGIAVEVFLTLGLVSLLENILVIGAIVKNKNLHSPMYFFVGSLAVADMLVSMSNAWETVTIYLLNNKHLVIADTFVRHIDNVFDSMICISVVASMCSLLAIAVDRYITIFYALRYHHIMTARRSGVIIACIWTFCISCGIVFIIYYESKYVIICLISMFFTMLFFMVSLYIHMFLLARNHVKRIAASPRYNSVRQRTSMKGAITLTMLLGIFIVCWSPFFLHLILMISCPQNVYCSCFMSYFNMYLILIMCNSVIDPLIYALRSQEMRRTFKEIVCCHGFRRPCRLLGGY
Chain of Melanocortin receptor 3 (Mus musculus) (P33033 whole entry): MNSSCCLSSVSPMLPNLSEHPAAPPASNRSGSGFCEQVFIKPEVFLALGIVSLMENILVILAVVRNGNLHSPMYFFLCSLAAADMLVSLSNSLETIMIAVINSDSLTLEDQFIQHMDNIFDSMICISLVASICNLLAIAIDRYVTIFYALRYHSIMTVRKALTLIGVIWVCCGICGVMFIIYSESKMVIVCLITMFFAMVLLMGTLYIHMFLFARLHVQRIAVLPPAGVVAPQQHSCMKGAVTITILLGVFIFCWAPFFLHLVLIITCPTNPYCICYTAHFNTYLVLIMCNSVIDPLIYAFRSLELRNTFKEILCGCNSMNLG
T1 sequence (P33033 whole entry): as above
T2 sequence (P56450 whole entry): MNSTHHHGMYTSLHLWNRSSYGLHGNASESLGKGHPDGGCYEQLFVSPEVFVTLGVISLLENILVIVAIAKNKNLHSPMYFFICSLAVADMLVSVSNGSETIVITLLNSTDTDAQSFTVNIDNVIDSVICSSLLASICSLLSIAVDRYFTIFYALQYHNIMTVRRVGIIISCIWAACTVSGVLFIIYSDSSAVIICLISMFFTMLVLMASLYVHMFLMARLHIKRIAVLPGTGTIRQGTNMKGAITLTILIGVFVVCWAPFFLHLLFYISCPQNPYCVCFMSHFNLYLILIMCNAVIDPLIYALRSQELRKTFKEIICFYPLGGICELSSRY
Chain of Melanocortin receptor 4 (Mus musculus) (P56450 whole entry): as above
Chain of Melanocortin receptor 5 (P41149 whole entry): as the sequence (P41149 whole entry) above

**Q.** With `C[C@@H]1NC(=O)[C@H](Cc2ccccc2)NC(=O)[C@H](Cc2ccccc2)NC(=O)[C@H](Cc2ccccc2)NC(=O)[C@H](CCCNC(=N)N)NC(=O)[C@@H]2CCCN2C(=O)[C@H]2CCCN2C(=O)[C@H](Cc2ccccc2)NC1=O` as the compound, how does the Kb [1] read?
**A.** > 3.16 µM

**Q.** What about the EC50 [2] of the same compound?
**A.** > 100 µM

**Q.** And the EC50 [3]?
**A.** > 100 µM

**Q.** And the EC50 [4]?
**A.** > 100 µM

**Q.** What about the EC50 [5] of the same compound?
**A.** > 100 µM

**Q.** And the Kb [6]?
**A.** 0.234 µM

**Q.** What does the source list for `N=C(N)NCCC[C@@H]1NC(=O)[C@@H]2CCCN2C(=O)[C@H]2CCCN2C(=O)[C@H](Cc2ccccc2)NC(=O)[C@H](CC(=O)O)NC(=O)[C@H](CC(N)=O)NC(=O)[C@H](Cc2ccccc2)NC(=O)[C@H](Cc2ccccc2)NC1=O` (cyclo(RFFNDF[dP]P))?
**A.** Kb [1]: > 3.16 µM; EC50 [3]: > 100 µM; EC50 [4]: > 100 µM; Kb [6]: > 3.16 µM; Activity [7]: 65%; Activity [8]: 25%

**Q.** Which Kb [1] does the source give for `C[C@@H]1NC(=O)[C@H](CC(N)=O)NC(=O)[C@H](Cc2ccccc2)NC(=O)[C@H](Cc2ccccc2)NC(=O)[C@H](CCCNC(=N)N)NC(=O)[C@@H]2CCCN2C(=O)[C@H]2CCCN2C(=O)[C@H](C)NC1=O` (cyclo(RFFNAA[dP]P)) here?
**A.** 0.794 µM

**Q.** And the EC50 [2]?
**A.** > 100 µM

**Q.** What about the EC50 [3] of the same compound?
**A.** > 100 µM

**Q.** What about the EC50 [4] of the same compound?
**A.** > 100 µM

**Q.** And the Kb [6]?
**A.** 0.00692 µM

**Q.** And the Activity [8]?
**A.** 25%

**Q.** What does the source list for `CC(C)C[C@@H]1NC(=O)[C@H](CC(N)=O)NC(=O)[C@H](Cc2ccccc2)NC(=O)[C@H](Cc2ccccc2)NC(=O)[C@H](CCCNC(=N)N)NC(=O)[C@@H]2CCCN2C(=O)[C@H]2CCCN2C(=O)[C@H](Cc2ccccc2)NC1=O`?
**A.** Kb [1]: > 3.16 µM; EC50 [5]: > 100 µM; Kb [6]: 0.661 µM; Activity [7]: 80%; Activity [9]: 25%; Activity [10]: 25%

**Q.** With `C[C@@H]1NC(=O)[C@H](CCC(=O)O)NC(=O)[C@H](Cc2ccccc2)NC(=O)[C@H](Cc2ccccc2)NC(=O)[C@H](CCCNC(=N)N)NC(=O)[C@@H]2CCCN2C(=O)[C@H]2CCCN2C(=O)[C@H](Cc2ccccc2)NC1=O` as the compound, how does the Kb [1] read?
**A.** > 3.16 µM

**Q.** And the EC50 [2]?
**A.** 20.5 µM

**Q.** And the EC50 [3]?
**A.** > 100 µM

**Q.** What about the EC50 [4] of the same compound?
**A.** > 100 µM

**Q.** And the Kb [6]?
**A.** 0.1 µM

**Q.** What about the Activity [11] of the same compound?
**A.** 10%

**Q.** With `N=C(N)NCCC[C@@H]1NC(=O)[C@@H]2CCCN2C(=O)[C@H]2CCCN2C(=O)[C@H](Cc2ccccc2)NC(=O)[C@H](Cc2ccccc2)NC(=O)[C@H](CC(N)=O)NC(=O)[C@H](Cc2ccccc2)NC(=O)[C@H](Cc2ccccc2)NC1=O` as the compound, how does the Kb [1] read?
**A.** 1.91 µM

**Q.** What about the Kb [6] of the same compound?
**A.** 1.95 µM

**Q.** What about the Activity [7] of the same compound?
**A.** 70%

**Q.** And the Activity [9]?
**A.** 35%

**Q.** What about the Activity [10] of the same compound?
**A.** 35%

**Q.** What about the Activity [12] of the same compound?
**A.** 25%

**Q.** Which Kb [1] does the source give for `C[C@@H]1NC(=O)[C@H](Cc2c[nH]c3ccccc23)NC(=O)[C@H](Cc2ccccc2)NC(=O)[C@H](Cc2ccccc2)NC(=O)[C@H](CCCNC(=N)N)NC(=O)[C@@H]2CCCN2C(=O)[C@H]2CCCN2C(=O)[C@H](Cc2ccccc2)NC1=O` (cyclo(RFFWAF[dP]P)) here?
**A.** 2 µM

**Q.** What about the Kb [6] of the same compound?
**A.** 0.155 µM

**Q.** And the Activity [7]?
**A.** 80%

**Q.** What about the Activity [9] of the same compound?
**A.** 40%

**Q.** And the Activity [10]?
**A.** 50%

**Q.** And the Activity [13]?
**A.** 20%

**Q.** How did the Kb [1] turn out when `CC(C)[C@@H]1NC(=O)[C@H](Cc2ccccc2)NC(=O)[C@H](Cc2ccccc2)NC(=O)[C@H](CCCNC(=N)N)NC(=O)[C@@H]2CCCN2C(=O)[C@H]2CCCN2C(=O)[C@H](Cc2ccccc2)NC(=O)[C@H](C)NC1=O` was run?
**A.** > 3.16 µM

**Q.** And the EC50 [3]?
**A.** > 100 µM

**Q.** What about the EC50 [4] of the same compound?
**A.** > 100 µM

**Q.** And the Kb [6]?
**A.** 1.26 µM

**Q.** What about the Activity [7] of the same compound?
**A.** 55%

**Q.** And the Activity [14]?
**A.** 25%

**Q.** Which results are given for `CC[C@@H]1NC(=O)[C@H](Cc2ccccc2)NC(=O)[C@H](Cc2ccccc2)NC(=O)[C@H](CCCNC(=N)N)NC(=O)[C@@H]2CCCN2C(=O)[C@H]2CCCN2C(=O)[C@H](Cc2ccccc2)NC(=O)[C@H](C)NC1=O`?
**A.** EC50 [2]: > 100 µM; EC50 [4]: > 100 µM
